Consider 18 molecules from ChEMBL document CHEMBL2086251, “Arylazolyl(azinyl)thioacetanilides. Part 10: design, synthesis and biological evaluation of novel substituted imidazopyridinylthioacetanilides as potent HIV-1 inhibitors” (Bioorg Med Chem, 2012).

The test system of data set [1] is Human immunodeficiency virus 1. As to the kind of experiment: Antiviral activity against HIV-1 3B infected human MT4 cells assessed as inhibition in viral syncytium formation by MTT assay. Type of data set: functional, organism-based. As to conditions: Human immunodeficiency virus 1, 3B. In short, it runs like this:
(§1)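 MT-4 cells (6 × 10⁵ cells/mL) infected with HIV-1 IIIB or HIV-2 ROD stock at 100–300 CCID50, with serial fivefold compound dilutions in triplicate wells. After 5 days, viability was read by MTT reduction at 540 and 690 nm, using the median OD of three wells. EC50 is the concentration giving 50% inhibition of virus-induced syncytium formation.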
A general note: Tetrazolium dyes change colour on reduction, which living cells bring about.

Data set [2] concerns Human immunodeficiency virus 2. As to the kind of experiment: Antiviral activity against HIV-2 ROD infected human MT4 cells assessed as inhibition in viral syncytium formation by MTT assay. Type of data set: functional, organism-based. The conditions noted are these: Human immunodeficiency virus 2, ISOLATE ROD. Put shortly:
as §1

Data set [3] can be described thus: Cytotoxicity against mock-infected human MT4 cells by MTT assay. Type of data set: cell-based. In short, it runs like this:
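Mock-infected MT-4 cells (6 × 10⁵ cells/mL) were run in parallel with the infected wells, with serial fivefold compound dilutions in triplicate. After 5 days, viability was read by MTT at 540 and 690 nm, using the median OD of three wells. CC50 is the concentration that reduces OD540 of mock-infected controls by 50%.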

Data set [4] is described as follows: Selectivity index, ratio of CC50 for human MT4 cells to EC50 for HIV-1 3B. The data set is classed as toxicity, cell-based. The conditions noted are these: read-out: Ratio CC50/EC50. In short, it runs like this: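 SI is the ratio CC50/EC50, both taken from parallel 5-day MTT assays in MT-4 cells. CC50 comes from mock-infected cells and EC50 from HIV-1 IIIB-infected cells.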

Molecules are shown by their SMILES.

On to `Cc1cc(C)c(-n2c(SCC(=O)Nc3ncc(C)cc3Br)nc3cnccc32)c(C)c1`, for which the EC50 in data set [1] and in data set [2] was over 61 µM in each case. The molecule also yielded a CC50 in data set [3] of 61 µM. In data set [4], the selectivity ratio is under 1.

Turning to `Nc1ccn([C@H]2CC[C@@H](CO)O2)c(=O)n1` [ZALCITABINE], the EC50 in data set [2] came to 1.7 µM. In data set [3], this molecule came in with a 50% cytotoxic concentration (CC50) of over 95 µM. The selectivity ratio in data set [4] is over 68.

As for `Cc1cc(C)c(-n2c(SCC(=O)Nc3ccccc3Cl)nc3cccnc32)c(C)c1`, the EC50 in data set [1] and in data set [2] was over 3.9 µM throughout. In data set [3], this molecule came in with a CC50 of 3.9 µM. In addition, the selectivity ratio in data set [4] was under 1.

Consider `Cc1cc(C)c(-n2c(SCC(=O)Nc3ccccc3F)nc3cnccc32)c(C)c1`, for which the EC50 in data set [1] and in data set [2] was over 18 µM throughout. Half-maximal cytotoxicity in data set [3] (CC50) was put at 18 µM. The selectivity ratio in data set [4] was under 1.

On to `Cc1cc(C)c(-n2c(SCC(=O)Nc3ccccc3)nc3cnccc32)c(C)c1`, for which the EC50 in data set [1] and in data set [2] was over 17 µM throughout. Also, half-maximal cytotoxicity in data set [3] (CC50) was put at 17 µM. In data set [4], the selectivity ratio was under 1.

As to `Cc1cc(C)c(-n2c(SCC(=O)Nc3ccccc3Cl)nc3cnccc32)c(C)c1`, the EC50 in data set [1] and in data set [2] was over 19 µM in each case. In addition, the CC50 in data set [3] is 19 µM. In addition, the selectivity ratio in data set [4] was under 1.

Regarding `Cc1cc(C)c(-n2c(SCC(=O)Nc3ccc(C)cc3Br)nc3cccnc32)c(C)c1`, the EC50 in data set [1] and in data set [2] was over 0.99 µM in each case. Also, half-maximal cytotoxicity in data set [3] (CC50) was put at 0.99 µM. In addition, the selectivity ratio in data set [4] was under 1.

`Cc1cc(C)c(-n2c(SCC(=O)Nc3cccnc3Cl)nc3cccnc32)c(C)c1`: the EC50 in data set [1] and in data set [2] was over 6 µM each time. In addition, the CC50 in data set [3] was 6 µM. Besides, the selectivity ratio in data set [4] was under 1.

For `Cc1cc(C)c(-n2c(SCC(=O)Nc3ncc(C)cc3Br)nc3cccnc32)c(C)c1`, the EC50 in data set [1] and in data set [2] was over 102 µM in each case. Moreover, in data set [3], the midpoint of cytotoxicity, the CC50, lay at 102 µM. Besides, the selectivity ratio in data set [4] was under 1.

For `Cc1cc(C)c(-n2c(SCC(=O)Nc3ccccc3C)nc3cnccc32)c(C)c1`, the EC50 in data set [1] and in data set [2] was over 22 µM throughout. In data set [3], this molecule came in with a CC50 of 22 µM. Moreover, in data set [4], the selectivity ratio is under 1.

For the molecule `Cc1cc(C)c(-n2c(SCC(=O)Nc3ccc(C)cc3[N+](=O)[O-])nc3cccnc32)c(C)c1`, the EC50 in data set [1] and in data set [2] was over 144 µM each time. In addition, the CC50 in data set [3] came to 144 µM. Also, the selectivity ratio in data set [4] is under 1.

On to `Cc1cc(C)c(-n2c(SCC(=O)Nc3ccccc3C)nc3cccnc32)c(C)c1`, for which the EC50 in data set [1] and in data set [2] was over 15 µM each time. The same molecule showed a CC50 in data set [3] of 15 µM. Moreover, the selectivity ratio in data set [4] was under 1.

Take `Cc1cc(C)c(-n2c(SCC(=O)Nc3ccccc3)nc3cccnc32)c(C)c1`: the EC50 in data set [1] and in data set [2] was over 26 µM throughout. In data set [3], this molecule showed a CC50 of 26 µM. Besides, the selectivity ratio in data set [4] is under 1.

As for `Cc1cc(C)c(-n2c(SCC(=O)Nc3ccccc3F)nc3cccnc32)c(C)c1`, the EC50 in data set [1] and in data set [2] was over 3.7 µM throughout. Also, in data set [3], it took 3.7 µM to reach half-maximal cytotoxicity (CC50). Besides, in data set [4], the selectivity ratio was under 1.

`O=C1Nc2ccc(Cl)cc2[C@@](C#CC2CC2)(C(F)(F)F)O1` [EFAVIRENZ]: the CC50 in data set [3] was over 6.3 µM. The selectivity ratio in data set [4] is over 964.

Take `Cc1cc(C)c(-n2c(SCC(=O)Nc3ccc(Cl)cc3Cl)nc3cccnc32)c(C)c1`: the EC50 in data set [1] and in data set [2] was over 3 µM each time. In data set [3], the CC50 was 3.9 µM. For the same molecule, in data set [4], the selectivity ratio was under 1.

On to `Cc1cc(C)c(-n2c(SCC(=O)Nc3ccc(C)cc3Br)nc3cnccc32)c(C)c1`, for which the EC50 in data set [1] and in data set [2] was over 5.9 µM throughout. Further, the CC50 in data set [3] came out at 5.9 µM. Further, in data set [4], the selectivity ratio was under 1.

With `O=C(CSc1snnc1-c1ccc(Br)cc1Br)Nc1cccnc1Cl`, the concentration giving a half-maximal response (EC50) in data set [1] is 0.0364 µM. Moreover, in data set [4], the selectivity ratio is over 6460.

A word on the EC50: it is the concentration giving half of the maximal effect. By CC50 is commonly meant the concentration giving 50% cytotoxicity. High values mean lower toxicity to the cells, low ones greater toxicity to the cells.
